Source: ChEMBL document CHEMBL1132700, “Design, synthesis, structure-activity relationships, and biological characterization of novel arylalkoxyphenylalkylamine sigma ligands as potential antipsychotic drugs” (J Med Chem, 1999)

Target: T1, 5-hydroxytryptamine receptor 1A (Rattus norvegicus, UniProt P19327)
T1 sequence (P19327 whole entry): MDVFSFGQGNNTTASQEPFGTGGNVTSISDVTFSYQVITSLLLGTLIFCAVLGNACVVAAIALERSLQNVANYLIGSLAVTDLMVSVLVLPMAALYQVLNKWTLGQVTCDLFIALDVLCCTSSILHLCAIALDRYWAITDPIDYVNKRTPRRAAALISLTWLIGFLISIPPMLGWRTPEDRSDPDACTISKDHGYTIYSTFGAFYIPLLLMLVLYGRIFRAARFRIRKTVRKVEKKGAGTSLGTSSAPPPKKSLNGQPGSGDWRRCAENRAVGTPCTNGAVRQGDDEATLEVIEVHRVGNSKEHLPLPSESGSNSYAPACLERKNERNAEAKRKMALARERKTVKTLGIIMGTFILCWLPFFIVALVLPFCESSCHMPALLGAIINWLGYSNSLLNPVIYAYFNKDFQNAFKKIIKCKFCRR
Experiment: Inhibitory concentration against radioligand [3H]hydroxy-2-(di-n-propylamino)-tetralin binding to 5-hydroxytryptamine 1A receptor in rat
How it was run: (§1)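 Male Wistar rat brain membranes in 50 mM Tris/HCl pH 7.7. Radioligands: PCP site 5 nM [3H]-PCP; D1 1 nM [3H]-SCH23390; 5-HT1A 0.2 nM [3H]-8-OH-DPAT; 5-HT2 5 nM [3H]-ketanserin; α1 0.2 nM [3H]-prazosin. Competition with at least five drug concentrations, filtration on PEI-soaked glass-fiber filters, scintillation counting, IC50 by nonlinear curve fit.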

Row | SMILES | IC50 [nM]
1 | CCCN(CCC)CCc1cc(Cl)ccc1OCCc1ccccc1.O=C(O)C(=O)O | 289

Target: Serotonin 2 (5-HT2) receptor (Rattus norvegicus, UniProt P30994+P08909+P14842)
Experiment: Inhibitory concentration against radioligand [3H]ketanserin binding to 5-hydroxytryptamine 2 receptor in rat
How it was run: as §1

Row | SMILES | IC50 [nM]
2 | CCCN(CCC)CCc1cc(Cl)ccc1OCCc1ccccc1.O=C(O)C(=O)O | 196

Target: D(1A) dopamine receptor (Rattus norvegicus, UniProt P18901)
Experiment: Inhibitory concentration against radioligand [3H]SCH-23390 binding to Dopamine receptor D1 in rat
How it was run: as §1

Sequence of D(1A) dopamine receptor (P18901 whole entry): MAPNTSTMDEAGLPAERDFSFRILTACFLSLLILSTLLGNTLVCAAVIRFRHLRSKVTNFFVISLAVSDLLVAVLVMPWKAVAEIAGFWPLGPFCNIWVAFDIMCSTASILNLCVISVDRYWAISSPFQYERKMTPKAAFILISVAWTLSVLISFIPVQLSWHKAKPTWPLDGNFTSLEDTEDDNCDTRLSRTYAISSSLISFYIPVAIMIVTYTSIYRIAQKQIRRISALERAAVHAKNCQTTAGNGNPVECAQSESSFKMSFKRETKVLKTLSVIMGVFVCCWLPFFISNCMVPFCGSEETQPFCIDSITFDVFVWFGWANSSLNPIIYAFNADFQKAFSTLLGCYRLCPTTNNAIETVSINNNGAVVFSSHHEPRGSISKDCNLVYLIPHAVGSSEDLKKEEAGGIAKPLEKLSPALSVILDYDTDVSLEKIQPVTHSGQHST

Row | SMILES | IC50 [nM]
3 | CCCN(CCC)CCc1cc(Cl)ccc1OCCc1ccccc1.O=C(O)C(=O)O | > 1000

Target: D(2) dopamine receptor (Rattus norvegicus, UniProt P61169)
Experiment: Inhibitory concentration against radioligand [3H](-)-sulpiride binding to Dopamine receptor D2 in rat
How it was run: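 Striatal membranes from male Wistar rats (200–250 g), homogenized in 50 mM Tris/HCl pH 7.7, washed by repeated 50000g spins. Filtration on PEI-soaked glass-fiber filters, then scintillation counting. IC50 by nonlinear curve fitting, duplicate determinations.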

Sequence of D(2) dopamine receptor (P61169 whole entry): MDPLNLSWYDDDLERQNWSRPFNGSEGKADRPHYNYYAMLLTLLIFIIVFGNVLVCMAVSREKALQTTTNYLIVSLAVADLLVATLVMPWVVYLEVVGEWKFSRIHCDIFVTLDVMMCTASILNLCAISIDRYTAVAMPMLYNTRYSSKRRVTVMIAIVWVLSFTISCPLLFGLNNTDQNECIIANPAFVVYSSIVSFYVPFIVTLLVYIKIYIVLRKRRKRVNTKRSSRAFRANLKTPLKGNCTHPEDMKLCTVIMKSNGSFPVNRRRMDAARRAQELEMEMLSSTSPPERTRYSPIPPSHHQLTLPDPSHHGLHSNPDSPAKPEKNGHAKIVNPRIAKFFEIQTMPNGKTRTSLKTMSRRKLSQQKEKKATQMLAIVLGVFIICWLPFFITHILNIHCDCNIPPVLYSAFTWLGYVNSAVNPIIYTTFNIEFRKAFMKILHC

Row | SMILES | IC50 [nM]
4 | Clc1ccc(OCCc2ccccc2)c(CCN2CCCC2)c1 | 69
5 | CCCN(CCC)CCc1ccc(OCCc2ccccc2)cc1OC | > 1000
6 | CCCN(CCc1ccc(OC)c(OCCc2ccccc2)c1)CCC(C)C | 680
7 | CCCNCCc1ccc(OC)c(OCCc2ccccc2)c1 | > 1000
8 | CCCN(CCC)CCc1ccc(OC)c(OCCc2cccc(Cl)c2)c1 | > 1000
9 | COc1ccc(CCN2CCCC2)cc1OCCc1ccccc1 | > 1000
10 | COc1ccccc1N1CCN(CCCc2cc(Cl)ccc2OCCc2ccccc2)CC1 | 16
11 | CCCN(CCC)CCc1ccc(OC)c(OCCCc2ccccc2)c1 | > 1000
12 | CCCN(CCC)CCc1ccc(OC)c(OCc2ccccc2)c1.O=C(O)C(=O)O | > 1000
13 | CCCN(CCC)CCc1ccccc1OCCc1ccccc1 | 436
14 | COc1ccccc1N1CCN(CCc2cc(Cl)ccc2OCCc2ccccc2)CC1 | 88
15 | CCCN(CCC)CCc1ccc(Cl)cc1OCCc1ccccc1 | > 1000
16 | COc1ccc(CCN)cc1OCCc1ccccc1 | > 1000
17 | CCCN(CCC)CCc1cccc(F)c1OCCc1ccccc1 | > 1000
18 | CCCCCCN(CCC)CCc1ccc(OC)c(OCCc2ccccc2)c1 | 619
19 | CCCN(CCCO)CCc1ccc(OC)c(OCCc2ccccc2)c1 | > 1000
20 | Cc1cccc(N2CCN(CCCc3cc(Cl)ccc3OCCc3ccccc3)CC2)n1 | 293
21 | Clc1ccc(OCCc2ccccc2)c(CCN2CCN(c3ncccn3)CC2)c1 | 143
22 | CCCN(CCC)CCc1ccc(O)c2c1-c1ccccc1CO2 | > 1000
23 | CCCN(CCC)CCc1cc(F)ccc1OCCc1ccccc1 | > 1000
24 | CCCN(CCC)CCc1ccc(OC)c2c1-c1ccccc1CO2 | > 1000
25 | CCCN(CCC)CCc1cc(Cl)cc(Cl)c1OCCc1ccccc1 | > 1000
26 | Clc1ccc(OCCc2ccccc2)c(CCCN2CCN(c3ccccc3)CC2)c1 | 180
27 | COc1cccc(CCN2CCN(c3ccccc3)CC2)c1OCCc1ccccc1 | 66
28 | Clc1ccc(OCCc2ccccc2)c(CCN2CCOCC2)c1 | 163

Species on record: Mus musculus
Experiment: Effective dose against (+)-SKF-10047-induced stereotyped behavior in mice was determined
Format: functional
How it was run: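 Male ICR mice (25–30 g, 10 per group) acclimatized at least 1 h. Test drug given orally 30 min before (+)-SKF10,047 30 mg/kg ip. Stereotypy scored on a 0–5 scale from 10 min post-injection, every 5 min for 40 min. Vehicle plus three doses were tested. Total score expressed as percent of control, and ED25 derived.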

Row | SMILES | ED25 [mg/kg]
29 | CCCN(CCC)CCc1cc(Cl)ccc1OCCc1ccccc1.O=C(O)C(=O)O | 235

Target: Glutamate receptor ionotropic, NMDA 1 (Rattus norvegicus, UniProt P35439)
Experiment: Inhibitory concentration against radioligand [3H]PCP binding to PCP site of N-methyl-D-aspartate glutamate receptor in rat
How it was run: as §1

Row | SMILES | IC50 [nM]
30 | CCCN(CCC)CCc1cc(Cl)ccc1OCCc1ccccc1.O=C(O)C(=O)O | > 1000

Target: Sigma non-opioid intracellular receptor 1 (Rattus norvegicus, UniProt Q9R0C9)
Experiment: Inhibitory concentration against radioligand [3H]3-PPP binding to Sigma opioid receptor type 1 in rat brain membrane
Format: cell membranes
How it was run: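 Rat whole-brain membranes from male Wistar rats (200–250 g), homogenized in 50 mM Tris/HCl pH 7.7, washed by repeated 50000g spins. Incubated with 2 nM [3H]-(+)-3-PPP and at least five concentrations of unlabeled drug. Filtered on polyethylenimine-soaked glass-fiber filters and counted by scintillation. IC50 from nonlinear curve fitting of competition data, duplicate determinations.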

Sequence of Sigma non-opioid intracellular receptor 1 (Q9R0C9 whole entry): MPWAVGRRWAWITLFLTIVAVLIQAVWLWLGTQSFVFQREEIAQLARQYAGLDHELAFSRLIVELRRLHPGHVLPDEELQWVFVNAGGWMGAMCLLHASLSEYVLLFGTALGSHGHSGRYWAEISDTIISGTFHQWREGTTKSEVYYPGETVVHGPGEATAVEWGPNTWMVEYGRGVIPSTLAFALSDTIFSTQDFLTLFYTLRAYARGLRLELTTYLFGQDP

Row | SMILES | IC50 [nM]
31 | Clc1ccc(OCCc2ccccc2)c(CCN2CCCC2)c1 | 36
32 | CCCN(CCc1ccc(OC)c(OCCc2ccccc2)c1)CCC(C)C | 2.9
33 | COc1ccccc1N1CCN(CCCc2cc(Cl)ccc2OCCc2ccccc2)CC1 | 319
34 | CCCN(CCC)CCc1ccc(OC)c(OCc2ccccc2)c1.O=C(O)C(=O)O | 28
35 | CCCN(CCC)CCc1ccccc1OCCc1ccccc1 | 15
36 | COc1ccccc1N1CCN(CCc2cc(Cl)ccc2OCCc2ccccc2)CC1 | 640
37 | CCCN(CCC)CCc1cccc(F)c1OCCc1ccccc1 | 22
38 | CCCCCCN(CCC)CCc1ccc(OC)c(OCCc2ccccc2)c1 | 1.8
39 | CCCN(CCCO)CCc1ccc(OC)c(OCCc2ccccc2)c1 | 19
40 | Cc1cccc(N2CCN(CCCc3cc(Cl)ccc3OCCc3ccccc3)CC2)n1 | 415
41 | Clc1ccc(OCCc2ccccc2)c(CCN2CCN(c3ncccn3)CC2)c1 | > 1000
42 | CCCN(CCC)CCc1ccc(O)c2c1-c1ccccc1CO2 | 558
43 | CCCN(CCC)CCc1cc(F)ccc1OCCc1ccccc1 | 13
44 | CCCN(CCC)CCc1ccc(OC)c2c1-c1ccccc1CO2 | 990
45 | CCCN(CCC)CCc1cc(Cl)cc(Cl)c1OCCc1ccccc1 | 281
46 | COc1cccc(CCN2CCN(c3ccccc3)CC2)c1OCCc1ccccc1 | 328
47 | Clc1ccc(OCCc2ccccc2)c(CCN2CCOCC2)c1 | 308

Target: T2, Adrenergic receptor alpha-1 (Rattus norvegicus, UniProt P15823+P23944+P43140)
T2 sequence (P15823 whole entry): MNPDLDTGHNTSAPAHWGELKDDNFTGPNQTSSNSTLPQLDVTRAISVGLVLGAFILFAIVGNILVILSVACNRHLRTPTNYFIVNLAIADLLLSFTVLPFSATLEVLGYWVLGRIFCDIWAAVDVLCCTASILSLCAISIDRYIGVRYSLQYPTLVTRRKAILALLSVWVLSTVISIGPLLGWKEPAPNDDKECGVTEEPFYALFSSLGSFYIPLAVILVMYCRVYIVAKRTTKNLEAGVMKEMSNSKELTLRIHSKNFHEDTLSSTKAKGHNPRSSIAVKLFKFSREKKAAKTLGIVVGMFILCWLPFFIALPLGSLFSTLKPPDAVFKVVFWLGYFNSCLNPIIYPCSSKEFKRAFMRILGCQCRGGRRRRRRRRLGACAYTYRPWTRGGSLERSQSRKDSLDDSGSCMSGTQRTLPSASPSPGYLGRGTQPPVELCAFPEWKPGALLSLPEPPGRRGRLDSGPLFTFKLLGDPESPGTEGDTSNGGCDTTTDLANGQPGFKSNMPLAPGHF
T2 sequence (P23944 whole entry): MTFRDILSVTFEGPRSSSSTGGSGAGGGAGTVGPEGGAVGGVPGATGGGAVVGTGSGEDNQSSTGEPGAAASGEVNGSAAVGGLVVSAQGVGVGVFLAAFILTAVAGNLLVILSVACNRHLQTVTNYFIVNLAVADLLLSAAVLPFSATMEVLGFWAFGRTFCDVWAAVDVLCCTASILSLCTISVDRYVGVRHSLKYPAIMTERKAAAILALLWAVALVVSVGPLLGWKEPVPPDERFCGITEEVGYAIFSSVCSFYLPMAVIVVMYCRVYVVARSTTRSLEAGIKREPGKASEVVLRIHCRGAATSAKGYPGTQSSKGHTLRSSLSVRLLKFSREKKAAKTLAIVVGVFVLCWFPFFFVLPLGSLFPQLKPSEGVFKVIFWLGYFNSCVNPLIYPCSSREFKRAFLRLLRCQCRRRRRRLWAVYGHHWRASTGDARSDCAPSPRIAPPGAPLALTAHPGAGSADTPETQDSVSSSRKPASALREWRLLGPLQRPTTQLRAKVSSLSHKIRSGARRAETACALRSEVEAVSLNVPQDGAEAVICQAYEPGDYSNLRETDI
T2 sequence (P43140 whole entry): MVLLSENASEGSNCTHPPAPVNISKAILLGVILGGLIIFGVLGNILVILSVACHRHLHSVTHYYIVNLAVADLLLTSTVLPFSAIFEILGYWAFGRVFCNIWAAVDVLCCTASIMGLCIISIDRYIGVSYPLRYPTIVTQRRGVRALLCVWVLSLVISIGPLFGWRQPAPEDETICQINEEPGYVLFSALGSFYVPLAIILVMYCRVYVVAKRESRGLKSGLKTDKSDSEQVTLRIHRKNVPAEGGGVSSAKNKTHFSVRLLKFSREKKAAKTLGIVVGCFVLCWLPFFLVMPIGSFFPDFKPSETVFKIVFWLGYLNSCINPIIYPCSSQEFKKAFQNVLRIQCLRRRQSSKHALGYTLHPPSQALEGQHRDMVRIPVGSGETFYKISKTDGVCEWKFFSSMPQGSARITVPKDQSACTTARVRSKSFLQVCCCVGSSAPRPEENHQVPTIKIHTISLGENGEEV
Experiment: Inhibitory concentration against radioligand [3H]prazosin binding to Alpha-1 adrenergic receptor in rat
How it was run: as §1

Row | SMILES | IC50 [nM]
48 | CCCN(CCC)CCc1cc(Cl)ccc1OCCc1ccccc1.O=C(O)C(=O)O | 90
